Key:
[1] = 673 renal transplant patients; cited from earlier work
[2] = Pharmacokinetics of RAD001 in blood, Phase I once-daily oral dosing; format: in vivo, Japanese patients; settings: for CL/F / AUC / Cmax: mean ± SD; for AUC / Cmax / Tmax: human, whole blood, oral; for AUC: AUCτ, 0 to 24 h
Method in brief: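 Adults aged ≥20 years, Japanese, with refractory advanced tumours; strong CYP3A4 inhibitors or inducers excluded. Oral dosing once daily at 2.5, 5 or 10 mg in continuous 28-day cycles. Per cohort: Cmax, tmax, AUC 0–24 h and CL/F. Descriptive statistics, means ± SD.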

[3] = 2.5 mg/day, Day 1, 2.5 mg/day (n = 3)
[4] = 2.5 mg/day, Day 15, 2.5 mg/day (n = 3)
[5] = 5 mg/day, Day 1, 5 mg/day (n = 3)
[6] = 5 mg/day, Day 15, 5 mg/day (n = 3)
[7] = 10 mg/day, Day 1, 10 mg/day (n = 3)

Compound: CO[C@H]1C[C@@H]2CC[C@@H](C)[C@@](O)(O2)C(=O)C(=O)N2CCCC[C@H]2C(=O)O[C@H]([C@H](C)C[C@@H]2CC[C@@H](OCCO)[C@H](OC)C2)CC(=O)[C@H](C)/C=C(\C)[C@@H](O)[C@@H](OC)C(=O)[C@H](C)C[C@H](C)/C=C/C=C/C=C/1C [RAD001, everolimus]
- Difference in clearance between Asian and Caucasian patients [1]: no significant differences
- CL/F ([2]; Day 15, 2.5 mg/day (n = 3)): 19.1 ± 3.26 L/h
- CL/F ([2]; Day 15, 5 mg/day (n = 3)): 9.94 ± 3.21 L/h
- CL/F ([2]; Day 15, 10 mg/day (n = 3)): 14.3 ± 2.23 L/h
- Time at which Cmax was apparent ([2]; after administration of a single oral dose): 2 h
- Time to Cmax ([2]; after oral administration): 1 to 2 h
- Increase of Cmax and AUCτ with dose ([2]; day 1, 2.5 to 10 mg): almost dose-proportionally
- Exposure (AUCτ) after multiple dosing (day 15) relative to single dose (day 1) ([2]; days 1 and 15): about twice
- AUC [2, 3]: 85.2 ± 18.7 ng·h/mL
- AUC [2, 4]: 134 ± 24.1 ng·h/mL
- Cmax [2, 3]: 15.1 ± 2.48 ng/mL
- Cmax [2, 4]: 16.8 ± 1.33 ng/mL
- Tmax ([2]; 2.5 mg/day, tmax Median, Day 1, 2.5 mg/day (n = 3)): 1.98 h
- Tmax ([2]; 2.5 mg/day, tmax Range, Day 1, 2.5 mg/day (n = 3)): 0.98 to 2 h
- Tmax ([2]; 2.5 mg/day, tmax Range, Day 15, 2.5 mg/day (n = 3)): 1 to 1.98 h
- AUC [2, 5]: 211 ± 50 ng·h/mL
- AUC [2, 6]: 543 ± 189 ng·h/mL
- Cmax [2, 5]: 31.5 ± 3.4 ng/mL
- Cmax [2, 6]: 57.6 ± 17.6 ng/mL
- Tmax ([2]; 5 mg/day, tmax Median, Day 15, 5 mg/day (n = 3)): 1.98 h
- Tmax ([2]; 5 mg/day, tmax Range, Day 1, 5 mg/day (n = 3)): 1 to 1.95 h
- Tmax ([2]; 5 mg/day, tmax Range, Day 15, 5 mg/day (n = 3)): 1.93 to 1.98 h
- AUC [2, 7]: 401 ± 51.6 ng·h/mL
- Cmax [2, 7]: 49.4 ± 14.8 ng/mL
- Cmax ([2]; 10 mg/day, Day 15, 10 mg/day (n = 3)): 65.9 ± 1.4 ng/mL
- Tmax ([2]; 10 mg/day, tmax Median, Day 1, 10 mg/day (n = 3)): 2 h
- Tmax ([2]; 10 mg/day, tmax Median, Day 15, 10 mg/day (n = 3)): 2.02 h
- Tmax ([2]; 10 mg/day, tmax Range, Day 1, 10 mg/day (n = 3)): 1.92 to 2 h
- Tmax ([2]; 10 mg/day, tmax Range, Day 15, 10 mg/day (n = 3)): 2 to 2.2 h
- Time to steady state (Cmin) ([2]; repeated once-daily oral dosing): ~8 days

Reference: PMC2800315 (Japanese Journal of Clinical Oncology, 2009)
